# From PubChem
# IEC-6 cytotox: cytotoxicity in IEC-6 intestinal epithelial cells, primary screen, cytotoxicity control for KLF5 inhibitor project, cell-based, luminescence. inhibition, % at 5 µM. 0.78% of 290,000 active. IEC-6 cytotoxicity, luminescence viability; in the data active means inhibition above about 22%;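 further: 0% = plate median of test compound wells and 100% = cytotoxic reference compound wells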
# MT stabilize HCS: microtubule stabilizers in HeLa cells, primary screen, imaging, high-content imaging | AID 2205, 2009 | % tubulin-high responders, % at 10 µM | HeLa tubulin immunostaining HCS, 24 h; share of cells brighter than vehicle mean+2SD | 0.83% of 200,000 active;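 active means plate Z-score above 3 for both tubulin-high and condensed-nucleus cell shares, with cell loss under 80%, at 10 µM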;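 further: anti alpha tubulin signal scored within the nucleus-defined area of each cell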
# APP 5UTR inh: inhibitors of APP translation via 5'UTR reporter, primary screen, APP 5'UTR luciferase, SH-SY5Y cells; SH-SY5Y APP 5'UTR-luciferase reporter, luminescence; 0.82% of 190,000 active; inhibition, % at 2 µM; AID 1285, 2008;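 active means inhibition above a set limit, derived from the sample mean plus 3 SD, cut at about 45% in these data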
# bCat nuc transl: modulators of beta-catenin nuclear translocation, primary screen, imaging, HeLa cells, immunofluorescence, high-content. 0.3% of 190,000 active. nuclear translocation activity, % at 5 µM;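 active means nuclear translocation activity above 50% at 5 µM, with a well cell count of 50 or more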;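 further: per-cell ratio of nuclear to cytoplasmic median beta-catenin stain intensity; plate controls were DMSO negative control for no effect and GSK-3 inhibitor IX positive control for full effect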
#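 Test system: human HeLa cells, native beta-catenin. Compound dosing: 5 µM primary single dose, 0.1% DMSO, 0.02–20 µM confirmation series. Incubation: compound exposure 24 h at 37°C. Detection: beta-catenin immunostaining with DAPI counterstain, 20x imaging, 6 fields/well. Read-out basis: Nuclear/cytoplasmic beta-catenin signal ratio, % activation.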
# Ba/F3 V617F tox: reduced viability of JAK2V617F-dependent Ba/F3 cells, primary screen, JAK2V617F inhibitor project, cell-based, Ba/F3 EpoR-JAK2V617F, luminescence | ATP luminescence | 1.1% of 220,000 active | inhibition, % at 5.6 µM;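 active means inhibition above the campaign mean plus 3 SD over all tested compounds, cut at about 24% in these data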;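 further: cytokine-independent growth of Ba/F3 cells driven by EpoR plus mutant JAK2; 0% = DMSO-treated cells and 100% = JAK inhibitor I control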
# BaF3 parental: parental Ba/F3 cell viability inhibition, counter-screen for JAK2V617F inhibitor project, murine pro-B, CellTiter-Glo luminescence; CellTiter-Glo ATP luminescence; inhibition, % at 5.6 µM; 1.1% of 220,000 active;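 active means inhibition above a per-campaign cutoff, the mean inhibition of all tested compounds plus 3 SD, cut at about 27% in these data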;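 further: 0% = DMSO wells and 100% = JAK Inhibitor I control wells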
# Starred values were filed as active, the others as inactive; / = no result shown. The list is not random: actives were taken first. Their share in the collection is about 2.2%.
SMILES,IEC-6 cytotox,MT stabilize HCS,APP 5UTR inh,bCat nuc transl,Ba/F3 V617F tox,BaF3 parental
CCN(c1ccccc1)S(=O)(=O)c1ccc(C(=O)N(CCN(C)C)c2nc3c(F)cc(F)cc3s2)cc1,1,/,/,/,/,/
O=C(N/N=C/c1cccs1)c1n[nH]c2c1CCCC2,8,/,/,0,2,2
CC1CC(=O)N(CC(=O)NCc2ccc(F)cc2)c2ccccc2S1(=O)=O (centres undefined),2,/,/,/,/,/
CCCCN(CCCC)S(=O)(=O)c1ccc(C(=O)Nc2nnc(CSC)o2)cc1,-3,7,0,6,-2,4
O=C(COC(=O)CCc1ccc(S(=O)(=O)N2CCOCC2)cc1)NC(=O)NC1CCCCC1,1,3,-3,0,-2,-1
CC(Oc1cc2oc(=O)c3c(c2cc1Cl)CCC3)C(=O)NCc1ccccn1 (centres undefined),2,/,/,/,/,/
COc1cc(NC(=O)Cn2ncc(Cl)c(Cl)c2=O)c(C)cc1[N+](=O)[O-],3,14,95*,6,74*,73*
O=C(CSc1ccc2c(c1)OCCO2)Nc1ncc(Cl)cc1Cl,-2,3,46*,-2,-2,4
COc1ccc(C(C)=O)cc1COC(=O)CCNS(=O)(=O)c1ccc(C(C)=O)cc1,-10,/,/,/,/,/
COc1ccc(C(NC(=O)c2cccnc2)c2cc(Cl)c3cccnc3c2O)cc1OC (centres undefined),7,1,74*,1,1,5
Cc1ccc(C#CC[N+]2(C)CCCCC2)cc1,4,/,/,2,54*,57*
Clc1ccc(-c2c[n+](Cc3ccc(Cl)c(Cl)c3)c3n2CCC3)cc1,0,5,-7,-3,26*,39*
O=C(CNC(=O)C1COc2ccccc2O1)N/N=C/c1ccc(O)cc1O (centres undefined),3,3,6,/,6,13
Cc1nc([N+](=O)[O-])c(Br)n1CC(=O)c1ccc(F)cc1,18,2,-7,0,37*,-8
CCOc1ccc(NS(=O)(=O)c2cc(NC(=O)c3cccc(C)c3)ccc2Cl)cc1,-2,23*,-9,12,1,9
Cc1cc(SCC(=O)N/N=C/c2ccc(O)cc2O)c(C)cc1Br,5,1,49*,1,1,3
CC(=O)N1C=Cc2c(c(C)c3c([nH]c4ccccc43)c2C)C1,69*,/,/,-1,80*,69*
COc1ccc(C(=O)/C=C2/C(=O)Nc3ccccc32)cc1,2,/,/,/,/,/
COc1ccc(C(=O)Nc2ccc3[nH]c(-c4cccc(OC)c4)cc(=O)c3c2)cc1,4,32*,91*,56*,0,5
Cc1onc(-c2ccccc2)c1C(=O)NC(=S)NNC(=O)c1ccccc1O,1,3,-8,-3,101*,84*
CCCOc1ccc(CCCN=C(N)N)cc1Cl,10,/,/,4,25*,46*
CN1CCN(C(=O)c2ccc(CNS(=O)(=O)c3cccc(Cl)c3)cc2)CC1,-6,/,/,/,/,/
O=C(CSc1nnc(NC(=O)c2ccccc2F)s1)NC1CC1,-1,/,/,/,/,/
COc1ccc(-c2csc(NC(C)=O)n2)cc1OC,-4,2,-8,-3,-1,5
COc1ccccc1S(=O)(=O)Cc1ccc(C(=O)N2CCN(c3ccc(C)cc3)C(C)C2)o1 (centres undefined),10,17,-30,-1,3,2
SMILES,IEC-6 cytotox,MT stabilize HCS,APP 5UTR inh,bCat nuc transl,Ba/F3 V617F tox,BaF3 parental
COc1ccc(S(=O)(=O)n2c(C)nc3ccccc32)cc1C,4,/,/,/,/,/
CN(c1cccc2cccnc12)S(=O)(=O)c1ccccc1,2,/,/,/,/,/
COc1ccc(C(=O)/C=C/C(=O)N(Cc2ccccc2OC)C(C(=O)NC2CCCCC2)c2ccncc2)c(O)c1 (centres undefined),1,2,-4,0,-1,6
CCOc1ccccc1C1CC(=O)NC2=C1C(=O)CCC2 (centres undefined),8,58*,-4,22,-1,5
COc1cccc(N2CCN(C(=O)c3ccc(CS(=O)Cc4ccc(C)cc4)o3)CC2)c1 (centres undefined),-6,/,/,/,/,/
CC1=C(C#N)C(c2ccccc2)C2=C(N1)c1ccccc1C2=O (centres undefined),6,24*,78*,-4,-3,3
Cc1cc(C(=O)NC2CC(C)(C)Cc3c2cnn3-c2ccccc2)n(C)n1 (centres undefined),6,/,/,/,/,/
N#CC1=C(N)OC2=C(CCc3ccccc32)C1c1ccccc1 (centres undefined),0,6,96*,18,1,3
